Laboratory results taken from paper PMC7323835 (American Journal of Clinical Oncology, 2020).

Legend:
[1] = test system: patients with previously treated, advanced solid tumors; assay: Phase 1 dose escalation study: safety and tolerability; format: in vivo, human
[2] = Plasma pharmacokinetics of SLC-0111 after single and repeated dosing; format: in vivo, human; details: for AUC(0-t) / Tmax: human, plasma, oral; for AUC(0-t): AUC(0-24), Day 1, mean; for Tmax: range of cohort means
advanced solid tumors = assay: Tumor response; format: in vivo, human
Outline: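 Patients with previously treated advanced solid tumours were enrolled in an open-label 3+3 escalation. The test compound was given as an oral liquid (100 mg/mL in lecithin/propylene glycol/PEG/TPGS vehicle) once daily, ≥2 h from meals, in 28-day cycles. CT/MRI was scored by RECIST v1.1 (CR/PR/SD/PD) every 8 weeks (±7 d) until progression, discontinuation or consent withdrawal. SD duration was counted in cycles.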

rats = assay: GLP 28-day toxicology study in rats; format: in vivo, rat; details: highest dose tested in rats, 28-day GLP

NS(=O)(=O)c1ccc(NC(=O)Nc2ccc(F)cc2)cc1 [SLC-0111, 4-[(4-fluorophenyl)carbamoyl]amino-benzene sulfonamide]
Dose-limiting toxicities (in words) ([1]; 500, 1000 and 2000 mg, cycle 1, 10 evaluable patients): No protocol defined DLTs were observed | Hypophosphatemia, Grade of the grade 3-4 events (CTCAE) ([1]; Cohort 1 (500 mg)): 3 | Fatigue, Grade of the grade 3-4 events (CTCAE) ([1]; Cohort 2 (1000 mg)): 3 | Pulmonary embolism (SAE), Grade (CTCAE) ([1]; Cohort 2 (1000 mg)): 3 | Alanine Transaminase, Grade of the grade 3-4 events (CTCAE) ([1]; Cohort 3 (2000 mg)): 3 | Clostridium entercolitis (SAE), Grade (CTCAE) ([1]; Cohort 3 (2000 mg)): 3 | Fatigue, Grade of the grade 3-4 events (CTCAE) ([1]; Cohort 3 (2000 mg)): 3 | Hepatobiliary disorder (SAE), Grade (CTCAE) ([1]; Cohort 3 (2000 mg)): 3 | Hypophosphatemia, Grade of the grade 3-4 events (CTCAE) ([1]; Cohort 3 (2000 mg)): 3 | Total treatment emergent AEs reported over the course of the study ([1]; all cohorts, 17 patients): 184 | Treatment emergent AEs considered related to SLC-0111 ([1]; all cohorts, 17 patients): 91 | SAEs recorded across the entire study group ([1]; all cohorts, only hepatobiliary disorder drug related): Three | Tolerability (in words) ([1]; doses of 1000 mg daily or below): generally well tolerated | Maximum tolerated dose ([1]; doses up to 2000 mg daily): not established | Recommended phase II dose (RP2D) ([1]; oral liquid formulation, once daily): 1000 mg/day | Day 28/Day 1 AUC(0-24) ratio ([2]; 500 mg/d): 2.01±0.879 | Day 28/Day 1 Cmax±SD ratio ([2]; 500 mg/d): 1.32±0.298 | Day 28/Day 1 AUC(0-24) ratio ([2]; 1000 mg/d): 1.47±1.42 | Day 28/Day 1 Cmax±SD ratio ([2]; 1000 mg/d): 1.17±1.02 | Day 28/Day 1 AUC(0-24) ratio ([2]; 2000 mg/d): 2.18±0.247 | Day 28/Day 1 Cmax±SD ratio ([2]; 2000 mg/d): 3.70±4.30 | Dose proportionality of exposure (in words) ([2]; Cmax and AUC(0-24), days 1 and 28, 500-2000 mg): generally dose proportional | AUC(0-t) ([2]; 500 mg, 500 mg, N=3): 33000 ng·h/mL | AUC(0-t) ([2]; 1000 mg, 1000 mg, N=3): 70000 ng·h/mL | AUC(0-t) ([2]; 2000 mg, 2000 mg, N=2): 94000 ng·h/mL | Tmax ([2]; Day 1, 500-2000 mg cohorts): 2.46 to 6.05 h | Tmax ([2]; Day 28, 500-2000 mg cohorts): 2.61 to 5.02 h | Objective responses (advanced solid tumors; all cohorts): no objective responses were observed | Stable disease maintained, number of 28-day cycles (advanced solid tumors; cohort 1 (500 mg), one patient with sarcoma of spine): 10 cycles | Stable disease up to cycle (advanced solid tumors; cohort 3 (2000 mg), one patient with colorectal cancer): ≤ 7 | Prolonged stable disease (SD), duration (advanced solid tumors; observed in 2 patients): > 24 weeks | Severe toxic dose in 10% (STD10) of treated rodents (rats): 500 mg/kg/day
